# Screening data deposited in PubChem by Broad Institute.
# FGF22 binding: binders of human FGF22 protein, primary screen, FGF22 synaptogenesis inhibitor project, biophysical, thermal shift, single point. activity (Tm shift, normalised), % at 9.99 µM. actives 1.5% (n = 340,000). recombinant FGF22 thermal shift, SYPRO orange fluorescence; percent of sucrose octasulfate shift, DMSO zero. Fibroblast growth factor 22 (Homo sapiens), Q9HCT0;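 active = mean Tm shift, scaled 0 neutral to 100 positive control, at about 1.3% or above, every replicate too, limit read from the data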
# Target sequence (Q9HCT0 whole entry, looked up): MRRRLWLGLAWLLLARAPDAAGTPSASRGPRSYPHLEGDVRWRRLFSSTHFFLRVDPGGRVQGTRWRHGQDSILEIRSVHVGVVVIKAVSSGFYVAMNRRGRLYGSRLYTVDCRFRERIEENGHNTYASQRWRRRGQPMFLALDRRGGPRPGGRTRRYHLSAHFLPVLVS
# PGC1a acetyl inh: inhibitors of PGC1a acetylation signal, primary screen, cell-based, U2OS, AlphaScreen, inhibitor mode; AlphaScreen anti-acetyl-lysine; with virally co-expressed GCN5 acetyltransferase; actives 0.17% (n = 350,000); AID 651687, 2012; inhibition, % at 15.6 µM;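 active = every replicate shows inhibition of at least 40%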;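 note: 0% = neutral control wells and 100% = positive control wells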
# Env fusion inh: inhibitors of HIV-1 Env-driven cell-cell fusion, primary screen, HeLa-JRFL effector, CEM21 target cells, luciferase; inhibition, % at 12.3 µM; actives 1.1% (n = 360,000); AID 651610, 2012;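 active = mean replicate inhibition score of at least 50 and every replicate individually at or above 50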;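 note: 0% = plate neutral controls and 100% = maraviroc near 300 nM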
# Cneo AK release: Cryptococcus neoformans cell lysis inducers, primary screen, AK release luminescence, single concentration; actives 0.2% (n = 360,000); C. neoformans lysis, adenylate kinase release luminescence, 4 h; normalised: neutral wells 0, clomiphene wells 100; lysis activity, % at 15 µM;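 active = mean lysis activity across replicates of at least 80%, whatever share of replicates individually reach that level; inactive = mean lysis activity below 80%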
#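 Assay system: log-phase C. neoformans yeast / Quantity: yeast cell density of 5 × 10^6 cells/mL / Medium: fresh YPD growth medium / Compound: single dose / Timing: static 4 h at 37 °C with compound, 1 h detection / Measured by: adenylate kinase release luminescence / Read-out: lysis from increased AK signal / Benchmarks: Clomiphene as positive lysis control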
# ERAP1 HTS inh: human ERAP1 aminopeptidase inhibitors, primary screen, biochemical, single point, plate reader; inhibition, % at 10.7 µM; AID 652197, 2013; actives 0.15% (n = 340,000); Endoplasmic reticulum aminopeptidase 1 (Homo sapiens), Q9NZ08; recombinant ERAP1, Leu-AMC fluorescence, 60 min;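 active = mean replicate inhibition of at least 30%, or all replicates individually reaching that 30% level; inactive = mean below 30% and not every replicate reaching it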;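 note: 0% = neutral control wells and 100% = L-leucinethiol positive control wells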
# Ecoli rRNA inh: reduced GFP signal of wild-type E. coli, primary screen, bacterial rRNA inhibitor project, GFP/RFP fluorescence, OD600, single point; GFP signal change (wild-type ribosome), % (concentration not given with the values); E. coli WT GFP vs humanized-ribosome RFP mutants, 24 h; hits give low values; DMSO median 0, no signal -100; AID 720706, 2013; actives 1.6% (n = 350,000);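 active = significant combined selectivity score with lowered wild-type GFP, culture density cut under 30%, mutant RFP and density less affected; inactive = any of these conditions unmet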
# Active calls of the source: *; . = no result shown; ! = not active in a repeat; [ ] = dose if it differs, or a comment. Most compounds without a hit are left out; they make up all but 3.5% or so of the library.
SMILES,FGF22 binding,PGC1a acetyl inh,Env fusion inh,Cneo AK release,ERAP1 HTS inh,Ecoli rRNA inh
Cc1nn(-c2ccccc2)c2sc(C(=O)OCn3nnc4ccccc4c3=O)cc12,0.3,0.9,5.8,-3.4,-7.7,13.7
Cc1cccc(NC(=S)N2N=CCC2c2ccccc2)c1 (stereo unspecified),.,12.6,-160.7,-0.2,-1.3,-22.8*
CN1CCN(c2ccc(S(=O)(=O)N3CCOCC3)cc2NC(=O)CC(C)(C)C)CC1,0.2,.,.,-1.2,-0.8,.
Cc1ccc(C)c(C(=O)COC(=O)c2n[nH]c3ccccc23)c1,0.4,.,-28.1,.,-0.6,-55.7
CCS(=O)(=O)c1ccc(O)c(NC(=O)COc2ccc(Br)cc2)c1,42.4,96.8*,-5.3,.,7.7,-39.0
CCC(=O)Nc1nc2ccc(NC(=O)c3cc(OC)c(OC)c(OC)c3)cc2s1,0.2,-9.2,15.9,-0.5,3.4,-36.3*
CC(C)c1ccccc1OCC(O)CN1CCN(S(=O)(=O)c2ccc([N+](=O)[O-])cc2)CC1 (stereo unspecified),0.2,-0.7,26.8,-3.2,-4.3,-11.1
Cc1ccccc1C(=O)Nc1ccc(C(=O)N/N=C/c2ccncc2)cc1,0.0,-12.0,7.8,.,0.6,-28.6*
CN(C)CC(=O)Nc1ccc2c(c1)[C@@H]1C[C@@H](CC(=O)NCCc3ccccc3)O[C@H](CO)[C@@H]1O2,0.2,1.4,-13.9[16.7 µM],65.7,0.2,3.2
O=C(C[C@H]1C[C@@H]2c3cc(NC(=O)C4CCC4)ccc3O[C@@H]2[C@@H](CO)O1)NCc1ccc(-c2ccccc2)cc1,-0.1,-16.6,-4.6[16.7 µM],-14.0,0.7,-8.0
O=C(NCCO)C(=O)c1c(-c2ccc(Cl)cc2)cc2ccccn12,43.8*,.,-27.8,.,0.0,.
CN(CCc1cnn(C)c1)C(=O)CCc1nnc(CCCc2ccccc2)o1,43.3*,7.1,-42.8,.,-4.8,.
CCCCC(=O)NC(=S)Nc1ccc(Cl)c(C(=O)O)c1,0.2,-0.5,-12.6,-17.5,-2.8,1.9
C#CC1(O)CCC2C3CCC4=C(CCC(=O)C4)C3CCC21C (stereo unspecified),-0.1,12.5,62.2*,0.4,-3.7,-9.1
O=C(Nc1ccccc1)N[C@H]1CC[C@H](CCNC(=O)c2ccccc2F)O[C@@H]1CO,0.1,4.6,-1.6[16.7 µM],0.2,0.7,2.2
O=C(C1CCN(S(=O)(=O)c2ccccc2)CC1)N1CCN(c2ccccc2)CC1,-0.2,-7.2,60.7*,-0.2,-0.1,-0.8
CCN(C(=O)CSc1nnnn1C)C1CCCCC1,-0.1,.,-0.9,-0.1,-0.5,.
CC(=O)NCCC(=O)N1CCCC(CNC(=O)c2ccc(-c3ccccc3)cc2)C1 (stereo unspecified),43.3*,.,3.4,.,-3.7,.
CN(C)CCCn1c(N)c(S(=O)(=O)c2ccccc2)c2nc3ccccc3nc21,0.0,2.9,7.1,0.7,-74.2,-27.7*
N#CC1=C(N)N2C(=C(C#N)C1c1ccc(Br)cc1)Nc1ccccc12 (stereo unspecified),0.4,.,55.7*,.,1.8,1.5
Cc1cc(C)n(CCC(=O)N/N=C/c2ccc(Br)c([N+](=O)[O-])c2)n1,-0.1,.,-2.7,0.7,-0.1,-15.3*
Cc1ccc(S(=O)(=O)NCCC(=O)Nc2ccc(Cl)c(Cl)c2)cc1C,46.6*,-4.5,28.1,.,-0.4,-60.6
CCCNC(=O)C[C@@H]1C[C@@H]2c3cc(NC(=O)Cc4ccncc4)ccc3O[C@@H]2[C@@H](CO)O1,0.1,0.0,93.3*[16.7 µM],1.1,.,1.5
COc1ccc2[nH]c3c(NCCC4=CCCCC4)ncnc3c2c1,0.1,16.4,-2.1,.,-1.3,-54.1*
C[C@@H]1CNC(=O)c2c(C(=O)N3CCN(c4ccccc4)CC3)ncn21,-0.5,.,88.8*,.,-2.3,15.6
SMILES,FGF22 binding,PGC1a acetyl inh,Env fusion inh,Cneo AK release,ERAP1 HTS inh,Ecoli rRNA inh
COc1cc(/C=C(\C#N)c2nc3ccccc3o2)ccc1O,-0.2,-5.9,-370.2,-4.2,-0.9,-5.7
C[C@]12C(=O)N(c3cccc(Cl)c3)C(=O)N1[C@@H]1c3ccccc3OC[C@@H]1[C@H]2c1ccccc1,-0.2,-35.7,55.6*,1.3,1.3,7.5
O=[N+]([O-])c1cccc(N=NNc2cccc([N+](=O)[O-])c2)c1,-0.2,.,0.6,-1.8,-2.2,-27.1*
CCCc1nnc(NC(=O)CCC(=O)Nc2ccc(Cl)cc2)s1,-0.3,-3.4,-1.8,9.0,-7.3,5.2
COc1ccccc1CCNC(=O)NC1CCCCC1,0.0,.,-9.2,-2.2,5.2,2.3
COc1ccc2c(Cl)c(C(=O)NC3CCS(=O)(=O)C3)sc2c1 (stereo unspecified),.,-0.3,.,-1.3,.,.
CC(=O)c1ccc(NS(=O)(=O)c2ccccc2)cc1,.,1.0,-8.7,2.1,.,.
CCOC(=O)N1CCN(CC(O)COCCC23CC4CC(CC(C4)C2)C3)CC1 (stereo unspecified),.,15.8,.,-2.3,.,.
Cc1ccc(N2C(=O)C3C4C=CC(CNC(=S)N5CCN(c6ccccc6)CC5)(O4)C3C2=O)cc1 (stereo unspecified),0.2,-5.5,8.6,.,2.3,5.0
COc1cc(NS(=O)(=O)c2ccc(Br)s2)cc(OC)c1,.,1.5,-19.9,0.2,.,.
CCOc1ccc(OCc2ccc(C(=O)NN=Cc3ccc[nH]3)cc2)cc1,-0.2,46.5*,.,0.7,0.3,10.6
O=C1c2ccccc2-c2ccc(C(=O)N3CCCCC3)cc21,.,-13.0,8.9,.,8.5,-24.6*
Cc1cc(C)c(S(C)(=O)=O)c(NN)n1,43.5*,7.2,-5.0,.,-10.3,14.2
C[C@@H]1CN([C@@H](C)CO)S(=O)(=O)c2ccc(C3=CCCC3)cc2O[C@@H]1CN(C)Cc1ccccc1F,-0.5,-6.9,28.2[16.7 µM],89.6*,-5.9,-1.9
O=C(O)c1sccc1Oc1ccc(NS(=O)(=O)c2ccc(Cl)cc2)cc1,0.3,.,-6.9,.,-6.4,-20.6
NNC(=O)c1[nH]c2ccc(Br)cc2c1-c1ccccc1,0.2,.,-24.7,.,-0.6,-25.7*
